Here are results for three molecules from ChEMBL document CHEMBL1126152, “Fluoronaphthyridines as antibacterial agents. 4. Synthesis and structure-activity relationships of 5-substituted-6-fluoro-7-(cycloalkylamino)-1,4-dihydro-4-oxo-1,8- naphthyridine-3-carboxylic acids” (J Med Chem, 1992).

One may read the MIC as the lowest concentration found to suppress growth. A higher MIC goes with a need for much substance. Usually half-life stands for the time needed for the level to fall by half in the phase considered. Higher therefore signals slow loss. For orientation: Cmax means the peak of the concentration-time curve. One may read the AUC as concentration integrated over time. Low readings indicate less exposure, high ones more exposure. Usually LD50 stands for the dose expected to kill half of the subjects tested. High values mean lower toxicity, low ones greater toxicity. A word on the solubility: it is the dissolved amount per volume that the medium holds. A low value points to a poorly soluble substance. By logD is commonly meant lipophilicity at a set pH, counting ionised and neutral species. A higher logD goes with higher lipophilicity.

Values after ≈ are worked out from the molar mass of the structure shown.

For one data set, the system named is Serratia marcescens. In words: In vitro for antibacterial activity against Serratia marcescens. Type of data set: functional. A digest of the protocol: (§1)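 MIC by serial 2-fold broth dilution in nutrient broth with an inoculum of 10^6 CFU/mL. Compound range was 0.0005–250 μg/mL. Plates were incubated 18 h at 37 °C. MIC was taken as the lowest concentration preventing visible growth.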

The nature of data set [1]: in vivo. Conditions: mouse, plasma, T1/2.
Data set [2] in a line: in vivo. Conditions: mouse, plasma.
The test system of a further data set is Proteus mirabilis. Nature of the data set: In vitro for antibacterial activity against Proteus mirabilis. Type of data set: functional. Summed up: as §1
In data set [3] the test system is Escherichia coli. In words: In vitro for antibacterial activity against Escherichia coli. Type of data set: functional. A digest of the protocol: as §1
Data set [4] deals with Staphylococcus aureus. Nature of the data set: Antibacterial activity against Staphylococcus aureus. Type of data set: functional.
A further data set relates to Enterobacter cloacae. Nature of the data set: In vitro for antibacterial activity against Enterobacter cloacae. Type of data set: functional.
Data set [5] relates to Pseudomonas aeruginosa. In words: In vitro for antibacterial activity against Pseudomonas aeruginosa. Type of data set: functional. A digest of the protocol:
as §1

In data set [6] the test system is Pseudomonas aeruginosa. In words: Compound was tested for […] against Pseudomonas aeruginosa A 9843 after oral administration of drug in mice, value in the parenthesis indicates 95% confidence limits. Type of data set: functional. Conditions: read-out: PD50. A digest of the protocol:
(§2)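 Mouse protection test against systemic infection. Compound was dissolved in sterile water and given orally to female OF1-strain Swiss mice weighing 18–25 g, with five mice per group.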

A further data set is filed under the species Mus musculus. Conditions: in vivo.
In a further data set the test system is Klebsiella pneumoniae. In words: In vitro for antibacterial activity against Klebsiella pneumoniae. Type of data set: functional. A digest of the protocol:
as §1

Data set [7] can be described thus: % dose recovered in mouse urine. Conditions: % recovery.
For data set [8], the system named is Streptococcus pneumoniae. Nature of the data set: Antibacterial activity against Streptococcus pneumoniae. Type of data set: functional.
A further data set relates to Staphylococcus. Nature of the data set: Compound was tested for […] against Staphylococcus aureus A 15090 after oral administration of drug in value in the parenthesis indicates 95% confidence limits. Type of data set: functional. Conditions: read-out: PD50. Summed up:
as §2

The next data set relates to Bacteroides fragilis. Nature of the data set: In vitro for antibacterial activity against […]. Type of data set: functional. A digest of the protocol:
as §1

The next data set concerns Morganella morganii. In words: In vitro for antibacterial activity against Morganella morganii. Type of data set: functional. Summed up: as §1
Another data set deals with Enterococcus faecalis. In words: In vitro for antibacterial activity against Enterococcus faecalis. Type of data set: functional. A digest of the protocol:
as §1

The subject of data set [9] is Pseudomonas aeruginosa. Nature of the data set: Compound was tested for […] against Pseudomonas aeruginosa A 9843 after oral administration of drug in mice,. Type of data set: functional. Conditions: read-out: PD50. A digest of the protocol:
as §2

Data set [10] in a line: Lethal dose was determined in OF1-strain female Swiss mice after oral administration of the drug. Conditions: mouse, in vivo.
Data set [11] can be described thus: (§3) Solubility was measured at PH - 7.2 buffer.
The subject of data set [12] is Escherichia coli. Nature of the data set: Compound was tested for […] against Escherichia coli A 15119 after oral administration of drug in mice. Type of data set: functional. Conditions: read-out: PD50. Summed up:
as §2

Data set [13] deals with Streptococcus pneumoniae. In words: animal or person. Type of data set: functional. Conditions: in Mus musculus, po, read-out: PD50.
The test system of data set [14] is Staphylococcus aureus. Nature of the data set: animal or person. Type of data set: functional. Conditions: in Mus musculus, po, read-out: PD50.
The nature of data set [15]: Partition coefficient (logD). Conditions: octanol/water.
Data set [16] is described as follows: Lethal dose was determined in OF1-strain female Swiss mice after intra venous administration of the drug. Conditions: mouse, in vivo, iv.
Data set [17] can be described thus: as §3. Type of data set: physicochemical. Summed up:
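Excess solid was shaken overnight at 22 °C in pH 7.2 buffer for injection, then filtered. The diluted filtrate was assayed by HPLC with UV detection.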

As for `Cc1c(F)c(N2CC3CC2CN3)nc2c1c(=O)c(C(=O)O)cn2C(C)(C)C` (configuration not stated), the MIC came to 0.13 µg/mL (≈ 0.347 µM) in the data set with Serratia marcescens; 0.25 µg/mL (≈ 0.668 µM) in the data set on Proteus mirabilis; 30 ng/mL (≈ 0.0801 µM) with Escherichia coli [3]; 0.02 µg/mL (≈ 0.0534 µM) in the data set with Staphylococcus aureus [4]; 130 ng/mL (≈ 0.347 µM) with Enterobacter cloacae; 2 µg/mL (≈ 5.34 µM) in the data set with Pseudomonas aeruginosa [5]. Moreover, the MIC in the data set with Klebsiella pneumoniae turned out to be 0.06 µg/mL (≈ 0.16 µM); with Streptococcus pneumoniae [8], 0.25 µg/mL (≈ 0.668 µM); in the data set with Bacteroides fragilis, 32 µg/mL (≈ 85.5 µM); against Morganella morganii, 0.13 µg/mL (≈ 0.347 µM); with Enterococcus faecalis, 0.5 µg/mL (≈ 1.34 µM). Further, the half-life in “in vivo [1]” turned out to be 186 min. Moreover, the Cmax in “in vivo [2]” came to 22000 ng/mL. Moreover, the ED50 in the data set with Pseudomonas aeruginosa [6] amounted to 4.1 mg/kg; with Staphylococcus it was 12.5 mg/kg. Also, in the data set listed under Mus musculus, the AUC is 74 µg·h/mL. The dose excreted in [7] stood at 12%.
Regarding `Cc1c(F)c(N2CC[C@H](N)C2)nc2c1c(=O)c(C(=O)O)cn2C1CC1`, the MIC is 0.004 µg/mL (≈ 0.0115 µM) with Serratia marcescens; 0.008 µg/mL (≈ 0.0231 µM) in the data set on Proteus mirabilis; 2 ng/mL (≈ 0.00577 µM) with Escherichia coli [3]; 0.004 µg/mL (≈ 0.0115 µM) in the data set on Staphylococcus aureus [4]; 2 ng/mL (≈ 0.00577 µM) against Enterobacter cloacae; 0.25 µg/mL (≈ 0.722 µM) in the data set with Pseudomonas aeruginosa [5]. Moreover, the MIC with Klebsiella pneumoniae came out at 0.004 µg/mL (≈ 0.0115 µM); in the data set on Streptococcus pneumoniae [8], 0.13 µg/mL (≈ 0.375 µM); against Bacteroides fragilis it was 0.25 µg/mL (≈ 0.722 µM); in the data set on Morganella morganii, 0.016 µg/mL (≈ 0.0462 µM); in the data set with Enterococcus faecalis it was 0.13 µg/mL (≈ 0.375 µM). The ED50 amounted to 2.8 mg/kg with Pseudomonas aeruginosa [9], 1.8 mg/kg in the data set on Escherichia coli [12], 19 mg/kg in the data set on Streptococcus pneumoniae [13] and 5.5 mg/kg with Staphylococcus aureus [14]. In addition, the LD50 in [10] turned out to be 2500 mg/kg; in data set [16] it was 56 mg/kg. The molecule further yielded a solubility in [11] of 70 µg/mL (≈ 202 µM). For the same molecule, in data set [15], the logD is 0.78.
For the molecule `CCn1cc(C(=O)O)c(=O)c2c(C)c(F)c(N3CC[C@H](N)C3)nc21`, the MIC in the data set on Serratia marcescens amounted to 0.13 µg/mL (≈ 0.389 µM); against Proteus mirabilis, 0.13 µg/mL (≈ 0.389 µM); with Escherichia coli [3], 2 ng/mL (≈ 0.00598 µM); with Staphylococcus aureus [4], 0.016 µg/mL (≈ 0.0479 µM); against Enterobacter cloacae it was 8 ng/mL (≈ 0.0239 µM); in the data set with Pseudomonas aeruginosa [5], 1 µg/mL (≈ 2.99 µM). Besides, the MIC is 0.016 µg/mL (≈ 0.0479 µM) against Klebsiella pneumoniae, 0.5 µg/mL (≈ 1.5 µM) against Streptococcus pneumoniae [8], 0.03 µg/mL (≈ 0.0897 µM) with Morganella morganii and 2 µg/mL (≈ 5.98 µM) against Enterococcus faecalis. Besides, the solubility in data set [17] was found to be 30 µg/mL (≈ 89.7 µM).
